ChEMBL document CHEMBL1122077, “Synthesis and cardiovascular activity of a new series of cyclohexylaralkylamine derivatives related to perhexiline” (1982)

What was measured:
[1] = organism: Rattus norvegicus; assay: Alpha-adrenolytic activity on the descending thoracic branch of the rat aorta; format: functional
Method in brief: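 Isolated aorta preparation set at 2 g resting tension and stabilized about 2 h. Antagonist was added to the bath 30 min before the assay. Competitive antagonism was expressed as pA2 (Arunlakshana–Schild method). Noncompetitive antagonism was expressed as pD2' (Ariens–Van Rossum calculation).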

[2] = system: Canis familiaris; assay: In vivo percent coronary flow in Mongrel dogs after administration at 3 mg/Kg (iv); format: functional, Canis lupus familiaris
Method in brief: (§1)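 Overnight-fasted mongrel dogs of either sex (15–25 kg), pentobarbital 25 mg/kg iv (maintenance 1 mg/kg iv) plus levopromazine 0.5 mg/kg im. Femoral-vein injections at 0.3–1 and 3 mg/kg; coronary flow increase given as percent of the period before the 3 mg/kg injection.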

[3] = organism: Sus scrofa; assay: Antagonism of calcium-induced contraction of a depolarized coronary in pig; format: functional; design: unit not given beside the values
Method in brief: (§2)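 Helical pig coronary strips (2–2.5 cm long, 3–4 mm wide) at 0.5 g resting tension in modified Krebs-Henseleit (1.25 mmol/L CaCl2), depolarized, contracted with calcium. Antagonist added 30 min beforehand. Result as pA2 (Arunlakshana–Schild) or pD2' (Ariens–Van Rossum, for noncompetitive antagonism).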

[4] = organism: Rattus norvegicus; assay: Alpha-adrenolytic activity (pA2) on the descending thoracic branch of the rat aorta; format: functional
Method in brief: (§3)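 Rat aortic strips held at 2 g resting tension, left about 2 h to stabilize; antagonist put in the bath 30 min before agonist challenge. pA2 by Arunlakshana–Schild analysis as developed by Miesch et al.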

[5] = organism: Sus scrofa; assay: Antagonism of calcium-induced contraction on the depolarized coronary of pig; Insoluble; format: functional, organism-based; method in brief: as §2
[6] = system: Canis familiaris; assay: In vivo percent coronary flow in Mongrel dogs after administering 3 mg/Kg (iv) of the compound; Insoluble; format: functional, organism-based; details: Canis lupus familiaris; method in brief: as §1
[7] = organism: Rattus norvegicus; assay: Alpha-adrenolytic activity (pA2) on the descending thoracic branch of the rat aorta; Insoluble; format: functional, organism-based; method in brief: as §3

Compound	Alpha-adrenolytic activity [1]	Coronary flow [2]	Ca2+ antagonism [3]	Alpha-adrenolytic activity [4]	Ca2+ antagonism [5]	Coronary flow [6]	Alpha-adrenolytic activity [7]
COc1ccc(CC(C)NCC(c2ccccc2)C2CCCCC2)cc1.O=C(O)/C=C\C(=O)O (stereo not given)	6	100.5	5.1	–	–	–	–
CC(Cc1ccc(O)cc1)NCC(c1ccccc1)C1CCCCC1.O=[N+]([O-])O (stereo not given)	6.35	105	4.8	–	–	–	–
Cc1ccc(C(CNC2CCCCC2)C2CCCCC2)cc1.O=C(O)/C=C\C(=O)O (stereo not given)	–	68	6	6.55	–	–	–
C1CCC(NCCCCC(C2CCCCC2)C2CCCCC2)CC1	–	–	–	–	Insoluble	Insoluble	Insoluble
C1CCC(NC(C2CCCCC2)C2CCCCC2)CC1.Cl	–	194	5.45	6.2	–	–	–
O=[N+]([O-])O.c1ccc(C(CNC2CCCC2)C2CCCCC2)cc1 (stereo not given)	–	38.5	6.2	5.9	–	–	–
CN(CCC(C1CCCCC1)C1CCCCC1)C1CCCCC1.O=C(O)/C=C\C(=O)O	–	67	4.85	6.15	–	–	–
C1CCC(C(CC2CCCCN2)C2CCCCC2)CC1 (stereo not given) [PERHEXILINE]	–	37.5	5.2	6.7	–	–	–
CC(CCc1ccccc1)NCCC12CC3CC(CC(C3)C1)C2.O=C(O)/C=C\C(=O)O (stereo not given)	–	215	5.1	7.15	–	–	–
C1CCC(NCCC(C2CCCCC2)C2CCCCC2)CC1.Cl	–	130	4.85	7.25	–	–	–
CN1CCCCC1CC(C1CCCCC1)C1CCCCC1 (stereo not given)	–	135	5.3	6.9	–	–	–
CC(C)(C)NCC(c1ccccc1)C1CCCCC1.Cl (stereo not given)	–	104.5	<4.5	7.25	–	–	–
COc1ccc(CCNCCC(C2CCCCC2)C2CCCCC2)cc1OC.O=C(O)/C=C\C(=O)O	6.3	44.5	4.1	–	–	–	–
CC(Cc1ccccc1)NCC(c1ccccc1)C1CCCCC1.O=C(O)/C=C\C(=O)O (stereo not given)	–	157	6.2	6.9	–	–	–
CC(Cc1ccccc1)NCCC(C1CCCCC1)C1CCCCC1.O=C(O)/C=C\C(=O)O (stereo not given)	–	42	5.2	<5	–	–	–
COc1ccc(CCNCC(c2ccccc2)C2CCCCC2)cc1OC.O=C(O)/C=C\C(=O)O (stereo not given)	7.25	73	3.6	–	–	–	–
C1CCC(NCCCC(C2CCCCC2)C2CCCCC2)CC1.Cl	–	95.5	4.6	6.05	–	–	–
COc1ccc(CCNCCC23CC4CC(CC(C4)C2)C3)cc1OC.Cl	7.35	133	4.8	–	–	–	–
CC(Cc1ccccc1)NCCC12CC3CC(CC(C3)C1)C2.O=C(O)/C=C\C(=O)O (stereo not given)	–	146	4.85	7.3	–	–	–
C1CCC(NCCC23CC4CC(CC(C4)C2)C3)CC1.O=C(O)/C=C\C(=O)O	–	99	4.7	6.75	–	–	–
CC(CCc1ccccc1)NCC(c1ccccc1)C1CCCCC1.O=C(O)/C=C\C(=O)O (stereo not given)	–	71.5	6.1	7.6	–	–	–
Cl.Oc1ccc(C(CNC2CCCCC2)C2CCCCC2)cc1 (stereo not given)	7.1	133.5	4.5	–	–	–	–
CC(CCc1ccccc1)NCCC(C1CCCCC1)C1CCCCC1 (stereo not given)	–	–	–	–	Insoluble	Insoluble	Insoluble
O=[N+]([O-])O.c1ccc(C(CNC2CCCCC2)C2CCCCC2)cc1 (stereo not given)	–	62	4.6	7.9	–	–	–
Cl.c1ccc(C(CCNC2CCCCC2)C2CCCCC2)cc1 (stereo not given)	–	156	5.8	6.8	–	–	–
